Screening results as filed in PubChem BioAssay.
An excerpt weighted towards active compounds, which were near 2.6% of everything screened.
bCat nuc transl: alters nuclear translocation of beta-catenin in HeLa cells; immunofluorescence imaging; nuclear translocation activity, % at 5 µM; 190,000 compounds, 0.3% hits; AID 1665;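 active = nuclear translocation activity above 50% at 5 µM, with a well cell count of 50 or more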;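 note: per-cell ratio of nuclear to cytoplasmic median beta-catenin stain intensity; plate controls were DMSO negative control for no effect and GSK-3 inhibitor IX positive control for full effect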
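Test system: human HeLa cells, endogenous beta-catenin. Times: 24 h compound exposure, 37°C. Measured by: beta-catenin immunofluorescence imaging with DAPI.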
NPY Y2 blocker: antagonists of human neuropeptide Y receptor Y2 | P49146 | NPY-Y2 expressing cells, antagonist mode | inhibition, % at 2.7 µM | 140,000 compounds, 0.99% hits | AID 793; in the data active = inhibition above about 17%;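 note: 0% = vehicle with agonist challenge and 100% = reference antagonist with challenge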
Target sequence (P49146 whole entry, looked up): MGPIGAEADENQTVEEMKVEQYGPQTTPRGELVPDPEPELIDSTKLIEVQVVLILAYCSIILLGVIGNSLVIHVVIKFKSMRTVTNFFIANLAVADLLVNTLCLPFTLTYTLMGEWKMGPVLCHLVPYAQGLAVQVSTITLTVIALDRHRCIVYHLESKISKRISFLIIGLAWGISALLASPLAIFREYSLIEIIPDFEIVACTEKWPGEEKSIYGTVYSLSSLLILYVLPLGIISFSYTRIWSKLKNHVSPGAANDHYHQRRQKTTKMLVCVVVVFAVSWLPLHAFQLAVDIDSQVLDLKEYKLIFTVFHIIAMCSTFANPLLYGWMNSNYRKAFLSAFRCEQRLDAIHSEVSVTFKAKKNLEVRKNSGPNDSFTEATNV
NPY Y1 blocker: antagonists of human neuropeptide Y receptor Y1. P25929. HEK293-CNG Y1 cells, membrane potential fluorescence; NPY at EC95, then isoproterenol. inhibition, % at 3.6 µM. 200,000 compounds, 1% hits. AID 1040;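 active = inhibition above the campaign mean inhibition of all tested compounds plus 3 SD, cut at about 20% in these data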;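 note: 0% = DMSO wells given NPY plus isoproterenol and 100% = isoproterenol alone without NPY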
Target sequence (P25929 whole entry, looked up): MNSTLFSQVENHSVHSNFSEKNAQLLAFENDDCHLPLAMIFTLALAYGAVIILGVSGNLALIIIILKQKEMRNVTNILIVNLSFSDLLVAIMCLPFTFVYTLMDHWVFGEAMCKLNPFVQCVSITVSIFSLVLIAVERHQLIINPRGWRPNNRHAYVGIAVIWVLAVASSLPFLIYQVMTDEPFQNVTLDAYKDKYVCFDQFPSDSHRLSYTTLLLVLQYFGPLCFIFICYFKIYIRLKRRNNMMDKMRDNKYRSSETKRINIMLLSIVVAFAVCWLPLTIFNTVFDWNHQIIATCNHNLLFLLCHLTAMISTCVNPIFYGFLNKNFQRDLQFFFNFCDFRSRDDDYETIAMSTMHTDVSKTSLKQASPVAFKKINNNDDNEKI
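Material: Y1- and CNG-channel-expressing HEK293 cells / Probe or stimulus: NPY 25 nM then isoproterenol 1 µM plus Ro 20-1724 25 µM / Doses: 3.6 µM single dose, DMSO 0.4% / Schedule: compound incubation 1 h at room temperature, readout 45 min post-stimulation / Signal: membrane potential fluorescence / Benchmarks: isoproterenol-only wells as full block versus NPY-plus-isoproterenol wells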
NPY1 pot ag: human NPY-Y1 potentiation or agonism, primary screen. P25929. NPY-Y1 expressing cells, potentiator/agonist activation. activation, % at 3.6 µM. 220,000 compounds, 0.37% hits. AID 1304; in the data active = activation above about 33%, passing the limit was not always enough;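 note: cells stimulated with NPY at EC10 then isoproterenol at EC100; 0% = low agonist plus stimulus and 100% = saturating agonist plus stimulus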
NPY2 pot ag: potentiators or agonists of human neuropeptide Y receptor Y2; P49146; cells expressing NPY-Y2, potentiator/agonist read-out; activation, % at 3.6 µM; 220,000 compounds, 0.45% hits; AID 1359; in the data active = activation above about 27%;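 note: cells stimulated with NPY near EC25 plus isoproterenol at EC100; 0% = vehicle plus submaximal agonist and 100% = vehicle plus saturating agonist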
MT stabilizer: microtubule stabilizers in HeLa cells; HeLa tubulin immunostaining HCS, 24 h; share of cells brighter than vehicle mean+2SD; % tubulin-high responders, % at 10 µM; AID 2205; 200,000 compounds, 0.83% hits;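 active = plate Z-score above 3 for both tubulin-high and condensed-nucleus cell shares, with cell loss under 80%, at 10 µM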;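 note: anti alpha tubulin signal scored within the nucleus-defined area of each cell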
NPY-Y1 pot conf: human NPY-Y1 potentiation or agonism, confirmation; shares compounds with NPY1 pot ag; cell-based NPY-Y1 potentiator/agonist assay; activation, % at 3.6 µM; 280 compounds, 20% hits; AID 1546; in the data active = activation above about 45%;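 note: cells challenged with NPY at its EC10 plus isoproterenol stimulus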
NPY-Y2 counter: potentiates or activates NPY-Y2, counter-screen for NPY-Y1 hits; shares compounds with NPY1 pot ag; HEK293-CNG cells, membrane-potential fluorescence (FLIPR), 1536-well; activation, % at 3.6 µM; 280 compounds, 20% hits; AID 1649; in the data active = activation above about 33%
NPY-Y1 ag: counter-screen for NPY-Y1 potentiators: agonists of human NPY-Y1. shares compounds with NPY1 pot ag. HEK293 Y1-CNGC, membrane potential fluorescence, agonist mode. activation, % at 3.6 µM. 280 compounds, 50% hits. AID 1697;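 active = percent activation above the mean of DMSO-only control wells plus 3 SD of those wells, cut at about 18% in these data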;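 note: cells challenged with isoproterenol plus Ro 20-1724 with no NPY in test wells; Y1 agonism lowers isoproterenol-driven cAMP and reduces probe fluorescence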
NPY-Y2 agonist: human NPY-Y2 agonism as NPY-Y1 counter-screen | shares compounds with NPY1 pot ag | HEK293 Y2-CNGC, membrane potential fluorescence, agonist mode | activation, % at 3.6 µM | 280 compounds, 67% hits | AID 1698;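 active = activation above the solvent-only control wells' mean plus 3 SD, cut at about 11% in these data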;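 note: 0% = DMSO with isoproterenol and 100% = 40 nM NPY maximal response; agonism lowers cAMP so well fluorescence drops in active wells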
CNGC counter: blocks cyclic nucleotide gated channel in NPY-Y1 counter-screen; AID 1704; inhibition, % at 3.6 µM; shares compounds with NPY1 pot ag; 280 compounds, 42% hits; HEK293-CNG parental, isoproterenol cAMP, membrane potential fluorescence;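 active = inhibition above the mean of stimulated solvent-only control wells plus 3 SD, cut at about 22% in these data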;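 note: 0% = isoproterenol-stimulated DMSO wells and 100% = unstimulated DMSO wells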
* marks the source's active call; other numbers are inactive results; x = no result given.

SMILES	bCat nuc transl	NPY Y2 blocker	NPY Y1 blocker	NPY1 pot ag	NPY2 pot ag	MT stabilizer	NPY-Y1 pot conf	NPY-Y2 counter	NPY-Y1 ag	NPY-Y2 agonist	CNGC counter
CCOC(=O)C(C)Oc1cccc2c(=O)n(CC(=O)NCCc3ccccc3)ccc12 (centres undefined)	0.9	x	x	-1.1	-5.5	x	x	x	x	x	x
O=C(Cc1ccc(Cl)cc1)Nc1ncc([N+](=O)[O-])s1	-1.8	x	-3.4	36.1*	11.2	2.4	8.2	14.3	13.9	10.7*	6.0
CCCCC(=O)Nc1ccc(C(=O)Nc2ccc(S(=O)(=O)Nc3ccc(C)cc3)cc2)cc1	0.8	-5.4	-11.4	59.5*	21.5	5.0	19.9	15.6	10.3	16.5*	14.9
O=C(CSc1nc2cc(C(F)(F)F)ccc2n1Cc1ccccc1)NC1CCS(=O)(=O)C1 (centres undefined)	-4.2	1.6	-9.6	47.9*	32.5	3.0	91.3*	62.8*	78.4*	52.9*	71.8*
N#C/C(=C\c1ccc(N2CCOCC2)o1)c1nc2ccccc2[nH]1	0.0	1.3	-0.7	-11.9	-13.5	2.6	x	x	x	x	x
CC1CN(c2ccc([N+](=O)[O-])nc2)CC(C)O1 (centres undefined)	-0.2	x	1.5	14.0	-6.3	2.9	x	x	x	x	x
OC(CNC1Cc2ccccc2C1)COc1ccc(Cl)cc1 (centres undefined)	0.6	x	x	45.4*	22.6	x	-3.5	6.3	17.4*	15.6*	-10.5
Cc1ccccc1-n1nc(CSc2nc3ccccc3[nH]2)c(-c2ccccc2)c1N	0.7	7.7	12.4	-2.5	11.4	4.1	x	x	x	x	x
O=[N+]([O-])c1ccc(N2CCN(S(=O)(=O)c3ccccc3)CC2)c2cccnc12	0.5	x	-3.7	10.4	-4.4	3.7	x	x	x	x	x
Cc1ccc(CSc2nc3ccccc3c(=O)n2CCCC(=O)NCc2ccco2)cc1	5.9	-0.9	0.7	11.8	-15.8	2.5	x	x	x	x	x
O=C(Nc1ccccn1)c1cccs1	-0.9	2.2	-1.6	-4.1	12.8	0.9	x	x	x	x	x
Cc1sc(NC(=O)C2C3C=CC(C3)C2C(=O)O)c(C(N)=O)c1-c1ccc(C(C)C)cc1 (centres undefined)	-3.2	0.0	-6.0	6.6	1.1	1.9	x	x	x	x	x
O=C(CNC(=O)c1cccc(Cl)c1)N/N=C/C=C/c1ccccc1	-1.8	-0.9	-1.9	5.4	6.1	3.0	x	x	x	x	x
Cc1nc(C)c(-c2csc(Nc3cccnc3)n2)s1	x	-6.7	-15.8	40.1*	25.9	3.2	51.1*	41.4*	52.6*	52.0*	41.4*
O=C(NCc1csc(-c2ccccc2)n1)c1cc(F)cc2c1OCOC2	-1.4	x	x	-2.4	-6.4	x	x	x	x	x	x
CC(=O)c1ccc(NC(=S)NCc2ccc(Cl)cc2Cl)cc1	-5.0	x	-6.2	21.9	13.3	2.5	x	x	x	x	x
CC1c2[nH]c3ccccc3c2CCN1C(=O)Nc1ccccc1 (centres undefined)	4.9	-1.0	-8.4	47.1*	9.4	42.7*	5.1	5.0	5.7	0.0	5.6
COc1ccc(-n2nc3ccc(NS(C)(=O)=O)cc3n2)cc1Cl	-1.0	-0.5	3.3	42.1*	19.6	2.7	43.5	8.2	45.5*	15.9*	17.1
CCOc1ccc(NC(=O)CCN2CCCCC2)cc1	-0.4	-0.5	-5.9	-0.7	2.2	2.7	x	x	x	x	x
Cc1ccc(O)c(N=Nc2ccc(S(=O)(=O)N3CCCC3)cc2)c1	0.9	x	x	45.0*	35.2	x	45.1*	32.0	29.9*	42.3*	27.0*
Clc1ccc(-[n+]2c(-c3cccc(Br)c3)[nH]c3nc4ccccc4nc32)cc1	-1.7	x	x	51.2*	6.9	x	49.8*	46.9*	4.6	36.4*	5.6
CC(C)(C)c1ccc(Oc2ccc(N)cn2)cc1	2.3	x	x	48.7*	38.5	x	41.0	40.4*	19.6*	40.2*	33.8*
O=[N+]([O-])c1ccc(OCC(O)CNC2CCCC2)cc1 (centres undefined)	0.0	x	x	-40.4	-25.0	x	x	x	x	x	x
CCc1cccc(C)c1NC(=S)NCC(c1cccnc1)N1CCOCC1 (centres undefined)	-0.2	0.7	0.3	11.9	-3.4	2.6	x	x	x	x	x
CC(C)Cc1nc(N2CCN(C(=O)C(C)C)CC2)c(C#N)c2c1CCC2	-2.7	10.5	7.2	30.8*	-9.4	3.5	-21.7	-8.0	-25.9	-7.0	-9.4
SMILES	bCat nuc transl	NPY Y2 blocker	NPY Y1 blocker	NPY1 pot ag	NPY2 pot ag	MT stabilizer	NPY-Y1 pot conf	NPY-Y2 counter	NPY-Y1 ag	NPY-Y2 agonist	CNGC counter
CC1(C)Cc2c(cnn2-c2ccccc2)-c2c1c1ccccc1n2CC(O)CBr (centres undefined)	0.0	-2.7	-14.1	49.9*	13.2	1.2	25.4	13.2	11.9	11.9*	13.7
Cn1c(=O)oc2cc(S(=O)(=O)N3CCCC(C(=O)NC4CCCc5ccccc54)C3)ccc21 (centres undefined)	x	3.9	0.1	2.1	1.0	7.7	x	x	x	x	x
CCOCCOC(=O)COc1ccc(N2C(=O)c3ccccc3C2=O)cc1	0.1	2.3	-3.1	44.2*	10.6	2.8	82.7*	54.8*	62.8*	43.9*	80.0*
C/C(=N\Nc1ccc([N+](=O)[O-])cc1)c1ccc(N)cc1	2.3	-3.2	0.4	7.9	-11.5	1.7	x	x	x	x	x
Cc1ccc2cc3c(NC(=O)C(C)C)nn(C)c3nc2c1	2.9	-0.6	1.9	37.0*	10.3	3.6	-2.6	-4.3	-2.4	6.2	1.0
CCCn1nc([N+](=O)[O-])c(C(C#N)c2nc3ccccc3s2)c(Cl)c1=O (centres undefined)	-5.9	4.2	-7.0	59.4*	27.4	2.6	20.5	21.4	16.6	32.0*	17.2
CC(=O)c1c(C(C)=O)c(C)n(-c2cccc3cccnc23)c1C	0.2	x	0.7	-1.0	-9.7	0.5	x	x	x	x	x
COCCCNCC(O)COc1ccccc1F (centres undefined)	0.1	x	-0.6	49.1*	25.7	1.2	30.4	24.7	30.8*	26.8*	3.5
Cc1ccc(NC(=O)c2noc3c2CCCCC3)cc1C	x	5.1	7.8	49.1*	-4.9	5.1	-11.4	-3.6	-11.1	-5.4	-14.2
N#Cc1c(N2CCN(C(=O)c3ccccc3Cl)CC2)nc(-c2ccccc2)c2c1CCCC2	0.9	6.7	5.6	4.8	0.9	1.5	x	x	x	x	x
